The subject of series [1] is A549. As to the kind of experiment: Cytotoxicity against human A549 cells overexpressing ACE2 and TMPRSS2 incubated for 48 hrs by MTS assay. It is filed as functional. A digest of the protocol: (§1)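 A549 AT host cells were used for viability read-out. More than 95% viability at 50 μM was classed as nontoxic. CC50 values came from at least duplicate determinations and were averaged.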
On the technique in general: Tetrazolium assays rely on reduction of a dye to a coloured formazan, in cell work by metabolically active cells.

In series [2] the test system is A549. Nature of the series: Cytotoxicity against human A549 cells overexpressing ACE2 and TMPRSS2 assessed as cell viability at 50 uM incubated for 48 hrs by MTS assay. It is filed as functional. The following applies: read-out: Activity. A digest of the protocol:
as §1

A short description of series [3]: Metabolic stability in CD-1 mouse liver S9 fraction assessed as half life at 1 micromol/L in presence of UDPGA measured upto 24 hrs by LC-MS/MS analysis. It is filed as ADME, subcellular. The following applies: s9, 24 h, 1 µM, dose 1 µmol/L.
Series [4] addresses Replicase polyprotein 1ab (Severe acute respiratory syndrome coronavirus 2) (UniProt P0DTD1). Nature of the series: Stabilization of SARS-CoV-2 NSP14 expressed in Escherichia coli BL21(DE3) assessed as change in melting temperature at 200 uM incubated for 4 mins by SYPRO orange dye based thermal shift assay.
Series [5] is described as follows: Metabolic stability in CD-1 mouse plasma at 1 micromol/L measured upto 24 hrs by LC-MS/MS analysis. In kind it is ADME, cell-free. The following applies: dose 1 µmol/L.
Series [6] is described as follows: Metabolic stability in CD-1 mouse liver S9 fraction assessed as half life at 1 micromol/L in presence of NADPH measured upto 24 hrs by LC-MS/MS analysis. The following applies: s9, 24 h, 1 µM, dose 1 µmol/L. It is filed as ADME, subcellular.
Series [7] is described as follows: Metabolic stability in human plasma at 1 micromol/L measured upto 24 hrs by LC-MS/MS analysis. In kind it is ADME, cell-free. The following applies: dose 1 µmol/L. A digest of the protocol:
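Compound was incubated in human plasma, and percentage remaining was followed over the incubation. Data are mean ± SD.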

Series [8] can be described thus: Metabolic stability in human liver S9 fraction assessed as half life at 1 micromol/L in presence of UDPGA measured upto 24 hrs by LC-MS/MS analysis. It is filed as ADME, subcellular. The following applies: s9, 24 h, 1 µM, dose 1 µmol/L.
Series [9] can be described thus: Metabolic stability in human liver S9 fraction assessed as half life at 1 micromol/L in presence of NADPH measured upto 24 hrs by LC-MS/MS analysis. It is filed as ADME, subcellular. The following applies: s9, 24 h, 1 µM, dose 1 µmol/L.

Broadly, the CC50 is the concentration that lowers cell viability or growth by half. The term ΔTm denotes the change in melting temperature against a reference sample.

Bounds are passed on as bounds.

Consider `CC(C)C(=O)O[C@@H]1[C@H](OC(=O)C(C)C)[C@@H](CNS(=O)(=O)c2ccc3ccccc3c2)O[C@H]1n1cnc2c(N)ncnc21`, for which the CC50 with A549 [1] was greater than 100 µM.
Turning to `Nc1ncnc2c1ncn2[C@@H]1O[C@H](C[C@@H](N)CC[C@H](N)C(=O)O)[C@@H](O)[C@H]1O` [SINEFUNGIN], the viability at 50 µM with A549 [2] was greater than 95%.
Same read-out and setting: next, `Nc1ncnc2c1ncn2[C@@H]1O[C@H](CNS(=O)(=O)c2ccc3nc(Cl)ccc3c2)[C@@H](O)[C@H]1O`: greater than 95%; `Nc1ncnc2c1ncn2[C@@H]1O[C@H](CNC(=O)c2ccc3ccccc3c2)[C@@H](O)[C@H]1O`: greater than 95%.
Consider `O=c1ccc2ccc(O)cc2o1` [UMBELLIFERONE], for which the t1/2 in [3] was 0.013 h.
In the series with A549 [1], `CC(=O)Nc1ncnc2c1ncn2[C@@H]1O[C@H](CNS(=O)(=O)c2ccc3ccccc3c2)[C@@H](OC(C)=O)[C@H]1OC(C)=O` gave a CC50 greater than 100 µM.
On to `CC(=O)Nc1ncnc2c1ncn2[C@@H]1O[C@H](CNS(=O)(=O)c2ccc3ccccc3c2)[C@@H](O)[C@H]1O`, for which the ΔTm in series [4] is greater than 8 °C. This compound yielded a CC50 in the series on A549 [1] greater than 100 µM.
Regarding `CCC(CC)COC(=O)[C@H](C)N[P@](=O)(OC[C@H]1O[C@@](C#N)(c2ccc3c(N)ncnn23)[C@H](O)[C@@H]1O)Oc1ccccc1`, the CC50 with A549 [1] amounted to 43 µM.
For the compound `Nc1ncnc2c1ncn2[C@@H]1O[C@H](CNS(=O)(=O)c2ccc3cccnc3c2)[C@@H](O)[C@H]1O`, in the series with A549 [2], the viability at 50 µM is greater than 95%.
Regarding `Nc1ncnn2c([C@@H]3O[C@H](CNS(=O)(=O)c4ccc5ccccc5c4)[C@@H](O)[C@H]3O)ccc12`, the ΔTm in [4] is greater than 8 °C. Besides, the t1/2 at 24 h, 1 µM in series [5] and in series [7] was greater than 24 h each time. Further, the t1/2 was greater than 0.75 h in series [3], 0.482 h in [6], greater than 0.75 h in series [8] and 14 h in series [9]. Also, the CC50 in the series with A549 [1] was greater than 100 µM.
For `Nc1ncnc2c1ncn2[C@@H]1O[C@H](CNS(=O)(=O)c2ccc3ccccc3c2)[C@@H](O)[C@H]1O`, in [4], the ΔTm was greater than 8 °C. For the same compound, the t1/2 at 24 h, 1 µM in [5] and in series [7] was greater than 24 h each time. Besides, the t1/2 in [3] is greater than 0.75 h; in series [6] it was 4.55 h; in series [8] it was greater than 0.75 h; in series [9], 11.2 h. Also, the viability at 50 µM in the series with A549 [2] was greater than 95%.
In the series on A549 [1], `CC(=O)O[C@@H]1[C@H](OC(C)=O)[C@@H](CNS(=O)(=O)c2ccc3ccccc3c2)O[C@H]1c1ccc2c(N)ncnn12` displayed a CC50 of 63 µM.
For `Nc1ncnc2c1ncn2[C@@H]1O[C@H](CNCc2ccc3ccccc3c2)[C@@H](O)[C@H]1O`, the viability at 50 µM in the series on A549 [2] was greater than 95%.
`CC(=O)O[C@@H]1[C@H](OC(C)=O)[C@@H](CNS(=O)(=O)c2ccc3ccccc3c2)O[C@H]1n1cnc2c(N)ncnc21` had a CC50 in the series with A549 [1] greater than 100 µM.

These data come from ChEMBL document CHEMBL5143750, “Bisubstrate Inhibitors of Severe Acute Respiratory Syndrome Coronavirus-2 Nsp14 Methyltransferase” (ACS Med Chem Lett, 2022).
